Screens as filed in PubChem.
CHO parental Ca: ATP-evoked calcium signal inhibitors, parental CHO, primary screen, counter-screen for OX1R antagonist project, cell-based, fluorescence, Fluo-8 calcium dye. inhibition, % at 5.6 µM. hit rate 0.63% among 330,000. parental CHO-K1, ATP-induced calcium, Fluo-8 fluorescence;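 active = inhibition above that plate's mean sample inhibition plus 3 SD, cut at about 26% in these data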;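 note: 0% = ATP-challenged DMSO wells and 100% = DMSO wells without ATP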
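Material: parental CHO cells / Compound: single nominal dose of 5.6 µM per compound / Signal: Fluo-8 fluorescence / Replicates: singlicate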
OX1R antag-1: OX1R (HCRTR1) antagonists, primary screen, fluorescence, CHO/OX1R cells, Fluo-8 calcium, orexin A; inhibition, % at 5 µM; Orexin/Hypocretin receptor type 1 (Homo sapiens), O43613; Fluo-8 calcium fluorescence; hit rate 0.43% among 330,000;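 active = inhibition above its plate's threshold, mean inhibition of all tested compounds on the plate plus 3 SD, cut at about 37% in these data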;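 note: 0% = orexin A challenge wells and 100% = SB-334867-A antagonist wells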
Target sequence (O43613 whole entry, looked up): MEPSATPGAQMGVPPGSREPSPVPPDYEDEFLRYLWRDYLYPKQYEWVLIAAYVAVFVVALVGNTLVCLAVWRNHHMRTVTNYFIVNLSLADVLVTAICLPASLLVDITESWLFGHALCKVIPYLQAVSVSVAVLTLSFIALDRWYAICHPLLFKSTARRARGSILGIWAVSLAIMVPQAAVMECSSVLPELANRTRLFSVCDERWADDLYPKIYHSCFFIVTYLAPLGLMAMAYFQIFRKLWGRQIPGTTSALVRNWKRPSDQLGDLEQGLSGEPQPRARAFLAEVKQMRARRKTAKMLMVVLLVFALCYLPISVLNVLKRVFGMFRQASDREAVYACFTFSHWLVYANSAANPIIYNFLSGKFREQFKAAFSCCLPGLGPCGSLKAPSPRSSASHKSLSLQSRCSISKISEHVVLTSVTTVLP
OX1R antag-2: antagonists of human orexin 1 receptor (OX1R); Orexin/Hypocretin receptor type 1 (Homo sapiens), O43613; inhibition, % at 6.6 µM; hit rate 1.8% among 330,000; OX1R-expressing cells, FRET antagonist read-out; AID 485270, 2010; in the data active = inhibition mostly above about 38%, no sharp cut-off; inactive = mostly below about 40%;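 note: 0% = agonist challenge alone and 100% = reference antagonist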
NTR1 agonist: agonists of human NTR1, primary screen, imaging, U2OS cells, beta-arrestin-GFP, high content | hit rate 0.17% among 330,000 | activation, % at 20 µM | Neurotensin receptor type 1 (Homo sapiens), P30989 | NTR1-U2OS beta-arrestin-GFP spot imaging, agonist mode;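 active = activation at or above 40% of the spot to cytoplasm intensity ratio, with at least 20 cells analyzed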;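 note: 0% = DMSO without peptide and 100% = 100 nM NTR1 peptide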
TAAR1 ag: human TAAR1 agonists, primary screen, Fluo-8 calcium fluorescence, CHO RD-HGA16 cells; Trace amine-associated receptor 1 (Homo sapiens), Q96RJ0; vehicle wells 0%, saturating PEA agonist 100%; activation, % at 3 µM; hit rate 0.99% among 360,000;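 active = activation above the mean activation of all test compounds in the run plus 3 SD, cut at about 38% in these data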
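Signal – calcium-sensitive Fluo-8 signal, excitation 470-495, emission 515-575 nm · System – RD-HGA16 (CHO) cells co-expressing Gα16 and hTAAR1 · Incubation – 17-24 h seeding, 75 min 37 °C dye, 30 min RT · Compound dosing – 3 µM single concentration · Repeats – no replicates (n 1)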
TAAR1 antag: human TAAR1 antagonists, primary screen, Fluo-8 calcium fluorescence, CHO RD-HGA16 cells; Trace amine-associated receptor 1 (Homo sapiens), Q96RJ0; antagonist; inhibition, % at 3 µM; hit rate 1.5% among 360,000;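 active = inhibition above a per-plate cutoff, the mean inhibition of test compounds on that plate plus 3 SD, cut at about 49% in these data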;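 note: 0% = DMSO plus EC80 beta-PEA response and 100% = DMSO alone without agonist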
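Test system – hTAAR1-expressing CHO RD-HGA16 cells, Gα16-coupled · Reagent – β-PEA at EC80 concentration, post-compound challenge · Compound dosing – 3 µM, single point · Timing – 140 s kinetic read after compound, 140 s after agonist · Detection – Fluo-8 intracellular calcium dye fluorescence, real-time kinetic reads · Control set – DMSO and EC80 PEA controls · Repeats – n of 1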
OX1R Ca confirm: OX1R (HCRTR1) antagonists, confirmation, fluorescence, CHO/OX1R cells, Fluo-8 calcium, orexin A; orexin A calcium Fluo-8 fluorescence; inhibition, % at 5 µM; hit rate 38% among 1,100; shares compounds with OX1R antag-1; in the data active = inhibition above about 29%;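 note: 0% = agonist challenge alone and 100% = reference antagonist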
CHO Ca counter: ATP-evoked calcium inhibition in parental CHO, counter-screen for OX1R antagonist project, cell-based, fluorescence, CHO-K1, triplicate. hit rate 9.3% among 1,100. shares compounds with OX1R antag-1. ATP-induced calcium, Fluo-8 fluorescence. AID 492965, 2010. inhibition, % at 5.6 µM;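 active = inhibition above a per-plate limit, the mean inhibition of that plate's test compounds plus 3 SD, cut at about 25% in these data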;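 note: 0% = ATP challenge with DMSO and 100% = DMSO without ATP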
The depositor's hits bear a star; x = no result given. Compounds with a hit are over-represented: about 4% of the library has one in this group of screens.

SMILES	CHO parental Ca	OX1R antag-1	OX1R antag-2	NTR1 agonist	TAAR1 ag	TAAR1 antag	OX1R Ca confirm	CHO Ca counter
CC(C)C(NC(=S)NCc1ccccc1)C(=O)O (stereo not drawn)	-8	31	16	2	0	-5	-2	11
COc1cccc2c1C(=O)c1c(O)c3c(c(O)c1C2=O)C[C@@](O)(C(=O)CO)C[C@@H]3OC1CC(N)C(O)C(C)O1 (stereo partly drawn)	x	x	x	x	14	26	x	x
O=C(COC(=O)C12CC3CC(CC(Br)(C3)C1)C2)Nc1cccc(S(=O)(=O)N2CCOCC2)c1	10	47*	14	9	11	32	32*	6
CC(Oc1ccc(Br)cc1Cl)C(=O)Nc1ccncc1 (stereo not drawn)	25	31	5	1	5	23	33*	14
OC(CN1CCCCC1)Cn1c2ccccc2c2cc(Br)ccc21 (stereo not drawn)	11	37	13	10	16	15	14	-4
O=[N+]([O-])c1ccc(Cl)cc1CNc1ccc(F)c(F)c1	-11	38	21	0	-1	6	1	-4
Cc1ccc(NC(=O)c2cccnc2)cc1S(=O)(=O)N1CCOCC1	-10	-9	14	-1	2	3	x	x
COC(=O)[C@]12C[C@H](CC(=O)N3CCC(c4ccccc4)CC3)C(=O)N(Cc3ccccc3)C1=C[C@H](C1CCCC1)O[C@@H]2C	x	x	x	x	-1	-26	x	x
COC(=O)Cc1nnn2c1[C@H](C)[C@H](C(C)(C)C)OCC2	x	x	x	x	4	-14	x	x
COc1ccc2c(n1)Sc1nc3ccccc3nc1N2	24	35	30	x	22	17	47*	37*
COc1cc2ccccc2cc1C(=O)Nc1ccc(C)cc1	-13	-30	14	10	-3	-16	x	x
CCOC(=O)C1=CC[C@@H](c2cccc(C)c2)N(S(=O)(=O)c2ccc(C)cc2)[C@H]1C(=O)OCC	-6	36	22	1	10	-4	-10	2
COc1ccc([N+](=O)[O-])cc1NC(=S)NC(C)=O	-2	-13	12	0	7	-5	x	x
CC(=O)C[C@H](O)CC(=O)[C@H]1OC(=O)CC/C=C\Cc2ccccc21	-5	-12	9	-1	4	4	x	x
O=S1(=O)c2cc(Cl)ccc2N2CC[C@H](C2)N1Cc1ccc(Cl)c(Cl)c1	x	x	x	x	2	2	x	x
CCc1cccc2cc3c(N)c(C(=O)Nc4ccc(S(=O)(=O)N5CCCC5)cc4)sc3nc12	33	46	13	x	17	65*	17	20
Cc1ccc2oc(=O)c3cc(C(=O)N4CCN(C(=O)c5ccco5)CC4)sc3c2c1	-9	-10	4	12	x	x	x	x
COc1ccc(N2CCN(C(=O)CSc3ccc([N+](=O)[O-])cc3)CC2)cc1	-12	32	12	1	4	23	21	7
O=C(CSCc1ccccc1Br)N/N=C/c1ccc2c(c1)OCO2	3	18	59	5	7	28	x	x
COc1cccc(CN2C(=O)C(C)N(C(=O)c3c(F)cccc3F)c3ccccc32)c1 (stereo not drawn)	22	33	26	11	4	47	-2	-4
CCNC(=O)c1ccccc1-c1nc(-c2ccccc2OC)no1	-13	-17	-5	0	4	-3	x	x
OC(c1ccccc1)(c1ccccc1)C1CCN(CCCOc2ccccn2)CC1	x	x	x	x	1	6	x	x
Cc1c(C(=O)N2CCOCC2)sc2nc(-c3ccccc3)cn12	-3	-13	16	1	10	-3	x	x
Cc1cc(C(=O)Nc2ccccc2C(=O)O)ccc1NC(=O)COc1cccc(C)c1C	-7	-7	6	2	2	-25	x	x
Cc1ccc(-n2cc(CN3CCC(CO)(Cc4cccc(C(F)(F)F)c4)CC3)cn2)cc1	10	-17	12	9	44*	4	x	x
SMILES	CHO parental Ca	OX1R antag-1	OX1R antag-2	NTR1 agonist	TAAR1 ag	TAAR1 antag	OX1R Ca confirm	CHO Ca counter
COc1cc([N+](=O)[O-])ccc1NC(=O)CCCOc1ccc(C)cc1	-9	-21	15	-1	3	-3	x	x
COc1cc(S(=O)(=O)NCCCN2CCOCC2)ccc1-n1cnnn1	-4	20	9	1	1	-8	x	x
COC(=O)c1cc2c(c3c4cc(C)ccc4n(S(=O)(=O)c4ccc(C)cc4)c13)C(=O)N(Cc1ccc(N(C)C)cc1)C2	x	x	x	x	-2	-4	x	x
Cc1nc2ccc(NS(=O)(=O)c3c(F)cc(F)cc3Br)cc2s1	-2	38	13	0	4	15	15	16
O=C(COC(=O)c1ccccc1Nc1ccccc1)c1ccccc1	6	43*	20	5	7	15	x	x
CCCCCCCCn1c(=O)c(C(=O)OC)c(N)c2ccccc21	-4	25	26	15	11	16	19	35*
Cc1ccc(Sc2ccc([N+](=O)[O-])cc2[N+](=O)[O-])nc1	-19	-34	47	-1	1	-6	x	x
Clc1cccc(CNc2nnnn2-c2ccccc2)c1	24	45*	65	0	10	31	16	10
O=C(CSc1ccc2ccccc2c1Br)Nc1cccc(S(=O)(=O)NC2=NCCCCC2)c1	-2	30	36	0	2	-4	17	-15
CCO[C@H]1OC(C(=O)N2CCCCCCC2)=C[C@@H](c2csc3ccccc23)[C@@H]1CCCO	-19	-39	4	5	13	9	x	x
Cc1cccc(NC(=O)C2CCCN2C(=O)Oc2ccccc2)c1C (stereo not drawn)	-1	34	0	-1	0	1	-4	-1
CN(c1ccccc1)S(=O)(=O)c1cccc(NC(=O)CSc2nccc(=O)[nH]2)c1	-6	-6	7	-2	0	-3	x	x
O=C(CSc1nnc(NCc2ccccc2)s1)c1ccco1	-14	32	54	0	9	-2	7	10
Cc1cc(C)cc(N(CC(=O)Nc2ccc(-c3nc4ccc(C)cc4s3)cc2)S(C)(=O)=O)c1	-8	37*	-4	2	-1	16	-4	0
